High-throughput results deposited in PubChem BioAssay by several laboratories.
MC4R barr agon: agonists of human melanocortin 4 receptor (MC4R) beta-arrestin; U2OS MC4R beta-arrestin complementation, luminescence; percent of melanotan II response, DMSO zero; hit rate 0.98% among 360,000; activation, % at 8.9 µM; P32245;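 active means activation above a per-plate cutoff, the mean activation of sample wells on that plate plus 3 SD, cut at about 8% in these data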
PG9 Ab binder: binds the HIV-1 gp120 antibody PG9; inhibition, % at 6.7 µM; hit rate 0.43% among 360,000; AID 624416; TR-FRET gp120-PG9 antibody binding; in the data active means inhibition above about 8.5%
MC4R antagonist: antagonists of human melanocortin 4 receptor (MC4R). MC4R-expressing cells, MTII-stimulated cAMP, LANCE TR-FRET. AID 540295. hit rate 0.48% among 360,000. inhibition, % at 6.5 µM;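 active means inhibition above its plate's cutoff, the mean of tested wells on that plate plus 3 SD, cut at about 29% in these data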
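system = U2OS cells with stable human MC4R expression | also added = Melanotan II challenge after compound preincubation | dosing = one concentration, 6.5 µM nominal | incubation = compound 30 min, challenge 1 h, detection 1 h | measured by = TR-FRET with Eu-cAMP and labeled anti-cAMP, 671 nm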
NR1D1 modulator: modulators of human Rev-erb alpha DNA binding | P20393 | Rev-erbα–FITC-DNA binding, fluorescence polarization, 90 min | hit rate 0.79% among 370,000 | activity, % at 10 µM;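 active means activity above about 14%, limit read from the data; passing the limit was not always enough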
NTR1 agonist: activates human neurotensin receptor 1 | NTR1-U2OS beta-arrestin-GFP spot imaging, agonist mode | activation, % at 20 µM | hit rate 0.17% among 330,000;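 active means activation at or above 40% of the spot to cytoplasm intensity ratio, with at least 20 cells analyzed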
Target sequence (P30989 whole entry, looked up): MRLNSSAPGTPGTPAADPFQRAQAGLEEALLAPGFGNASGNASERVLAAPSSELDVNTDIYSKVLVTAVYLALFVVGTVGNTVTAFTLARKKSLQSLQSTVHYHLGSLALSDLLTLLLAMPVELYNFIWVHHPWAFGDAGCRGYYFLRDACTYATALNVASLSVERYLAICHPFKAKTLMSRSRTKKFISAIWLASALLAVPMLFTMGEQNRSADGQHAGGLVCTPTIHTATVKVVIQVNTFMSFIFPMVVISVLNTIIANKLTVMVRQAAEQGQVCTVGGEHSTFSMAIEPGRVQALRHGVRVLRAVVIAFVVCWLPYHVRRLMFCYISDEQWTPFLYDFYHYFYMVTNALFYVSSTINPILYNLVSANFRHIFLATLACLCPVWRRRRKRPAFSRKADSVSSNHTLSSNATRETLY
Large screens that a line does not name were inactive. Most compounds without a hit are left out; they make up all but 2.5% or so of the library.

COc1ccc2[nH]c(O)c(N=NC(=O)c3ccc(NS(=O)(=O)c4cccs4)cc3)c2c1	MC4R barr agon 9.0
Cc1ccc(C(=O)C2=C(O)C(=O)N(CCCn3ccnc3)C2c2ccc(OC(C)C)cc2)o1 (stereo unspecified)	PG9 Ab binder 41
CC1(C)CC[C@]2(C(=O)O[C@@H]3O[C@H](CO)[C@@H](O)[C@H](O)[C@H]3O)CC[C@]3(C)C(=CCC4[C@@]5(C)CC[C@H](O[C@@H]6O[C@H](C(=O)O)[C@@H](O[C@H]7OC[C@@H](O)[C@@H](O)[C@@H]7O)[C@H](O)[C@H]6O)C(C)(C)C5CC[C@]43C)[C@@H]2C1 (stereo partly specified)	none
CCCCCCOC(=O)C[N+](C)(C)CCOC1CC2CCC1(C)C2(C)C (stereo unspecified)	NTR1 agonist 40.2
COc1ccc2sc(N(CCCN(C)C)C(=O)c3ccc(S(=O)(=O)N4CCc5ccccc5C4)cc3)nc2c1	MC4R barr agon 31.6
CN(C)CCCN(C(=O)CCc1ccccc1)c1nc2ccc(Br)cc2s1	MC4R barr agon 9.5
COCCNC(=S)NC(=O)CC12CC3CC(CC(C3)C1)C2	MC4R barr agon 8.3
Cc1ccc(Cc2c(-c3cccc(Cl)c3)nc3c(C)cc(Br)cn23)cc1	none (no result: MC4R barr agon, MC4R antagonist, NTR1 agonist)
Cc1cccc(-c2cc(C(=O)Nc3ccncc3)c3ccccc3n2)c1	MC4R barr agon 12.4
CCOC(=O)c1ccc(N2C(=O)CC(N3CCCC(C)C3)C2=O)cc1 (stereo unspecified)	MC4R antagonist 29.2
Cc1cc(C)c2sc(N(CCCN(C)C)C(=O)c3ccc(S(=O)(=O)N4CCc5ccccc5C4)cc3)nc2c1	MC4R barr agon 39.5 (no result: PG9 Ab binder, NR1D1 modulator)
Cc1[nH]n(-c2ccc([N+](=O)[O-])cc2)c(=O)c1C=NCCc1c[nH]c2ccccc12	MC4R barr agon 8.4
CCOC(=O)N1CCN(C(=O)C[C@H]2C[C@@]3(C(=O)OC)C(=C[C@H](COCc4ccccc4)O[C@@H]3C)N(CCC3=CCCCC3)C2=O)CC1	none (no result: MC4R barr agon, MC4R antagonist, NTR1 agonist)
CCc1ccc(NC(=O)C(=O)NCCN2CCN(S(C)(=O)=O)CC2)cc1	none
COc1ccc(OC)c(Nc2nc(-c3ccncc3)nc3ccccc23)c1	MC4R barr agon 13
O=C(Nc1ccncc1)c1cc(-c2ccccc2)nc2ccccc12	MC4R barr agon 9.3 (no result: NTR1 agonist)
COc1ccc2cc(/C=N/NC(=O)CSCc3ccc([N+](=O)[O-])cc3)c(Cl)nc2c1	MC4R barr agon 12
O=C(CSc1nnc2ccc(-c3ccc(F)cc3)nn12)N1CCCC1	MC4R antagonist 33
CCN1Cc2nnn(Cc3ccccc3)c2-c2cc(F)ccc2S1(=O)=O	none (no result: MC4R barr agon, PG9 Ab binder, MC4R antagonist, NTR1 agonist)
Cc1ccc(NC(=O)CCn2c(=S)oc3ccccc32)cc1F	MC4R barr agon 8.3
CCCCC1O[C@@H](C)[C@@H]2CN3CCc4c([nH]c5ccccc45)[C@@H]3C[C@@H]2N1C (stereo partly specified)	none (no result: MC4R barr agon, MC4R antagonist, NTR1 agonist)
COc1ccc(NS(=O)(=O)c2ccc3oc(SC4CCOC4=O)nc3c2)cc1 (stereo unspecified)	NTR1 agonist 68.4
O=C(N=C1N(Cc2ccccc2)C[C@]2(C=C3CCCCC3n3c(=O)n(-c4ccccc4)c(=O)n32)N1C(=O)OCc1ccccc1)c1ccccc1 (stereo partly specified)	none (no result: MC4R barr agon, PG9 Ab binder, MC4R antagonist, NTR1 agonist)
Cc1cc2[nH]c3c4ccccc4nc(C)c3c2cc1C	MC4R barr agon 24 (no result: NTR1 agonist)
O=C(CSc1nnnn1-c1ccc(Cl)cc1)NC(=O)Nc1ccc2c(c1)OCCO2	MC4R barr agon 9.3
Cc1ccc(O)c(-c2cc(-c3ccccc3[N+](=O)[O-])[nH]n2)c1	MC4R barr agon 8.9
CCOc1ccc(-n2c(SCC(=O)Nc3ccc(S(=O)(=O)Nc4nccs4)cc3)nnc2-c2ccco2)cc1	none (no result: MC4R barr agon, PG9 Ab binder, MC4R antagonist, NTR1 agonist)
CCCCN=C(N)NC(=O)c1ccccc1	none (no result: MC4R barr agon, PG9 Ab binder, MC4R antagonist, NTR1 agonist)
C#CCN1C(C(=O)OC)CN(CCCCCC)CCS1(=O)=O (stereo unspecified)	none (no result: MC4R barr agon, PG9 Ab binder, MC4R antagonist, NTR1 agonist)
c1ccc(CNC2CCC23CCC(c2ccccc2)CC3)cc1 (stereo unspecified)	none (no result: MC4R barr agon, PG9 Ab binder, MC4R antagonist, NTR1 agonist)
COC(=O)c1sc2ncccc2c1OCc1c(Cl)cccc1Cl	MC4R barr agon 20
COc1ccc(N(C(=O)CCl)C(C(=O)NC2CCCCC2)c2cccnc2)cc1 (stereo unspecified)	MC4R barr agon 8.7
Cc1ccc(C(=O)O)cc1-c1ccc(/C=C2\SC(=O)N(CC(=O)Nc3ccccc3)C2=O)o1	MC4R antagonist 32
O=S(=O)(Cc1cc(Sc2ccc(Cl)cc2)nc(-c2ccccc2)n1)c1ccccc1	none
CC(C)Oc1cccc(-c2cc(C(=O)NN3CCOCC3)c3ccccc3n2)c1	none
